Active and inactive are the calls of the source. No cut-off for these calls is given here.
Key:
West Nile virus = assay: Antiviral activity against West Nile virus up to 10 uM; type: functional, organism-based
[1] = system: Human immunodeficiency virus; assay: Antiviral activity against Human immunodeficiency virus up to 10 uM; type: functional, organism-based
[2] = system: Respiratory syncytial virus; assay: Antiviral activity against Respiratory syncytial virus up to 10 uM; type: functional, organism-based
Huh-7 = assay: Cytotoxicity against human HuH7 cells assessed as reduction in cell viability by MTT assay; type: cell-based
Chikungunya virus = assay: Antiviral activity against Chikungunya virus up to 10 uM; type: functional, organism-based
CCRF-CEM = assay: (§1) Cytotoxicity against human CEM cells assessed as reduction in cell viability after 6 days by trypan blue exclusion assay; type: cell-based; conditions: ccrf-cem, 144 h
Dengue virus = assay: Antiviral activity against Dengue virus up to 10 uM; type: functional, organism-based
Vero = assay: (§2) Cytotoxicity against African green monkey Vero cells assessed as reduction in cell viability after 6 days by trypan blue exclusion assay; type: cell-based; conditions: chlorocebus sabaeus, vero, 144 h
[3] = system: unidentified influenza virus; assay: Antiviral activity against Influenza virus up to 10 uM; type: functional, organism-based
Norovirus = assay: Antiviral activity against Norovirus up to 10 uM; type: functional, organism-based
Hepatitis C virus = assay: Antiviral activity against HCV genotype 1b infected in human HuH7 cells assessed as inhibition of viral RNA replication after 5 days by RT-PCR method; type: functional, organism-based, Hepacivirus hominis; conditions: Huh-7, 120 h
Summary of the method: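 Subgenomic HCV genotype 1b replicon in Huh-7 cells. Inhibition of replicon RNA replication was measured by extracting and amplifying HCV RNA. Cellular ribosomal RNA was extracted and amplified at the same time, as a parallel cytotoxicity read-out.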

PBMC = assay: (§3) Cytotoxicity against human PBMC assessed as reduction in cell viability after 6 days by trypan blue exclusion assay; type: cell-based; conditions: pbmc, 144 h
Ebolavirus = assay: Antiviral activity against Ebolavirus up to 10 uM; type: functional
[4] = as §1; type: cell-based, CCRF-CEM; conditions: CEM cells
[5] = as §2; type: cell-based; conditions: chlorocebus sabaeus, Vero cells
[6] = as §3; type: cell-based; conditions: PBMC

Row | Compound | Activity (West Nile virus) | Activity [1] | Activity [2] | CC50 (Huh-7) [µM] | Activity (Chikungunya virus) | CC50 (CCRF-CEM) [µM] | Activity (Dengue virus) | CC50 (Vero) [µM] | Activity [3] | Activity (Norovirus) | EC50 (Hepatitis C virus) [µM] | EC90 (Hepatitis C virus) [µM] | CC50 (PBMC) [µM] | Activity (Ebolavirus) | CC50 at 144 h [4] [µM] | CC50 at 144 h [5] [µM] | CC50 at 144 h [6] [µM]
1 | CC(C)OC(=O)[C@H](C)N[P@](=O)(OC[C@H]1O[C@@H](n2ccc(=O)[nH]c2=O)C(Br)(Br)[C@@H]1O)Oc1ccccc1 | inactive | inactive | inactive | > 10 | inactive | 95 | inactive | > 100 | inactive | inactive | 1.5 | 2.7 | > 100 | inactive | – | – | –
2 | CC(C)OC(=O)[C@H](C)N[P@](=O)(OC[C@H]1O[C@@H](n2cnc3c(N)ncnc32)C(Br)(Br)[C@@H]1O)Oc1ccccc1 | inactive | inactive | inactive | > 10 | inactive | 33 | inactive | 60 | inactive | inactive | > 10 | – | 57 | inactive | – | – | –
3 | O=c1ccn([C@@H]2O[C@H](CO)C(O)C2(Br)Br)c(=O)[nH]1 (single isomer, unassigned) | inactive | inactive | inactive | > 33 | inactive | > 100 | inactive | > 100 | inactive | inactive | > 33 | > 33 | > 100 | inactive | – | – | –
4 | CC(C)OC(=O)[C@H](C)N[P@](=O)(OC[C@H]1O[C@@H](n2cnc3c(=O)[nH]c(N)nc32)C(Br)(Br)[C@@H]1O)Oc1ccccc1 | inactive | inactive | inactive | > 10 | inactive | 34 | inactive | > 100 | inactive | inactive | > 10 | – | > 100 | inactive | – | – | –
5 | CC(C)OC(=O)[C@H](C)N[P@](=O)(OC[C@H]1O[C@@H](n2ccc(N)nc2=O)C(Br)(Br)[C@@H]1O)Oc1ccccc1 | inactive | inactive | inactive | > 10 | inactive | 73 | inactive | > 100 | inactive | inactive | > 10 | > 10 | > 100 | inactive | – | – | –
6 | CC(C)OC(=O)[C@H](C)N[P@](=O)(OC[C@H]1O[C@@H](n2ccc(=O)[nH]c2=O)[C@](C)(F)[C@@H]1O)Oc1ccccc1 [SOFOSBUVIR] | – | – | – | > 10 | – | – | – | – | – | – | 0.2 | 0.5 | – | – | > 100 | > 100 | > 100
7 | Nc1nc2c(ncn2[C@@H]2O[C@H](CO)C(O)C2(Br)Br)c(=O)[nH]1 (single isomer, unassigned) | inactive | inactive | inactive | > 10 | inactive | > 100 | inactive | > 100 | inactive | inactive | > 10 | > 10 | > 100 | inactive | – | – | –
8 | Nc1ccn([C@@H]2O[C@H](CO)C(O)C2(Br)Br)c(=O)n1 (single isomer, unassigned) | inactive | inactive | inactive | > 10 | inactive | 82 | inactive | > 100 | inactive | inactive | > 10 | – | > 100 | inactive | – | – | –
9 | Nc1ncnc2c1ncn2[C@@H]1O[C@H](CO)C(O)C1(Br)Br (single isomer, unassigned) | inactive | inactive | inactive | > 10 | inactive | > 100 | inactive | > 100 | inactive | inactive | > 10 | > 10 | > 100 | inactive | – | – | –
